Legend:
Canis familiaris [1] = experiment: Diuretic activity was evaluated by measuring amount of Cl- during 0-6 hr in urine of normotensive saline loaded dogs at 0.1 mg/kg, po; assay type: ADME, organism-based, Canis lupus familiaris; parameters: dose 0.1 mg/kg, route oral; settings: dog, in vivo
Method in brief: (§1)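 Conscious female dogs, each given one oral dose per experiment. Urine and heparinized venous plasma were taken at each collection time. Urine was centrifuged and chilled, and plasma was separated within 30 min. Both were assayed for Na+, K+, Cl−, urate and glucose. Results are mean excretion in mequiv kg−1 (6 h)−1, with at least two dogs per dose.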

Canis familiaris [2] = experiment: Diuretic activity was evaluated by measuring amount of Cl- during 0-6 h in urine of normotensive saline loaded dogs at 0.3mg/kg, po; assay type: ADME, organism-based, Canis lupus familiaris; settings: dog, in vivo; method in brief: as §1
[3] = Diuretic activity was evaluated by measuring amount of K+ during 0-6 hr in urine of […] monkey at 1 mg/kg, po; assay type: ADME, organism-based; parameters: dose 1 mg/kg, route oral; settings: simiiformes, in vivo
Method in brief: (§2)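 Male and female cynomolgus monkeys, fasted 16–18 h with water until dosing, six per dose. Compound or vehicle was given by pediatric nasogastric tube, followed at once by a 50 mL/kg water load. Monkeys were kept in metabolism cages without food or water for 6 h. Urine was collected at 0–1, 1–2, 2–4 and 4–6 h, and volume, electrolytes, uric acid and glucose were measured.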

Rattus norvegicus [4] = experiment: Diuretic activity was evaluated by measuring amount of K+ during 0-6 hr in urine of normotensive saline loaded rats at 3.0mg/kg, po; assay type: ADME, organism-based; settings: in vivo, 3 mg/kg
Method in brief: (§3)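 Male normotensive Sprague–Dawley rats (275–375 g), eight per group. Test compound or vehicle (0.2% methylcellulose in water, 2 mL/kg) is given by mouth, followed at once by a 0.9% saline load equal to 5% of body weight. Rats are housed in metabolism cages without food or water. Urine is collected at 2, 6 and 24 h and assayed for Na+, K+, Cl−, uric acid and osmolality.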

Canis familiaris [5] = experiment: Diuretic activity was evaluated by measuring amount of Na+ during 0-6 h in urine of normotensive saline loaded dogs at 1.0 mg/kg, po; assay type: ADME, organism-based, Canis lupus familiaris; parameters: dose 1 mg/kg, route oral; settings: dog, in vivo
Method in brief: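 Conscious dogs, each given a single oral dose per experiment, with at least two dogs per dose. Urine volume is measured; aliquots are centrifuged and chilled. Heparinized venous blood (4 mL) is drawn at each urine collection. Urine and plasma are analyzed for Na+, K+, Cl−, urate and glucose. Result is mean Na+ excretion in mequiv kg−1 (6 h)−1.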

[6] = Diuretic activity was evaluated by measuring amount of Na+ during 0-6 hr in urine of normotensive […] monkey at 10mg/kg, po; assay type: ADME, organism-based; settings: simiiformes, in vivo
Method in brief: (§4)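 Male and female cynomolgus monkeys, fasted 16–18 h with water until dosing, six per dose. Compound or vehicle is given through a nasogastric tube, then a 50 mL/kg water load. No food or water for 6 h in metabolism cages. Urine is collected at 0–1, 1–2, 2–4 and 4–6 h and analyzed for electrolytes, uric acid and glucose.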

[7] = Diuretic activity was evaluated by measuring amount of Na+ during 0-6 hr in urine of normotensive […] monkey at 1 mg/kg, po; assay type: ADME, organism-based; parameters: dose 1 mg/kg, route oral; settings: simiiformes, in vivo; method in brief: as §4
Rattus norvegicus [8] = experiment: Diuretic activity was evaluated by measuring amount of Na+ during 0-6 h in urine of normotensive saline loaded rats at 100.0 mg/kg, po; assay type: ADME, organism-based; parameters: dose 100 mg/kg, route oral; settings: in vivo; method in brief: as §3
[9] = Diuretic activity was evaluated by measuring amount of K+ during 0-6 h in urine of […] at 10 mg/kg, po; assay type: ADME, organism-based; parameters: dose 10 mg/kg, route oral; settings: simiiformes, in vivo; method in brief: as §2
Rattus norvegicus [10] = experiment: Diuretic activity was evaluated by measuring amount of Cl- during 0-6 hr in urine of normotensive saline loaded rats at 3.0mg/kg, po; assay type: ADME, organism-based; settings: in vivo, 3 mg/kg
Method in brief: (§5)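 Male Sprague–Dawley rats (275–375 g), fed and watered ad libitum before testing but not during it, eight per group. Compound in 0.2% methylcellulose/water given orally at 2 mL/kg, immediately followed by a 0.9% saline load equal to 5% of body weight. Rats were kept in individual metabolism cages. Urine was sampled at 2, 6 and 24 h for volume, Na+, K+, Cl−, uric acid and osmolality.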

Rattus norvegicus [11] = experiment: Diuretic activity was evaluated by measuring amount of Cl- during 0-6 h in urine of normotensive saline loaded rats at 30.0 mg/kg, po; assay type: ADME, organism-based; parameters: dose 30 mg/kg, route oral; settings: in vivo; method in brief: as §5
Canis familiaris [12] = experiment: Diuretic activity was evaluated by measuring amount of K+ during 0-6 hr in urine of normotensive saline loaded dogs at 0.03mg/kg, po; assay type: ADME, organism-based, Canis lupus familiaris; settings: dog, in vivo; method in brief: as §1
Canis familiaris [13] = experiment: Diuretic activity was evaluated by measuring amount of K+ during 0-6 hr in urine of normotensive saline loaded dogs at 0.1 mg/kg, po; assay type: ADME, organism-based, Canis lupus familiaris; parameters: dose 0.1 mg/kg, route oral; settings: dog, in vivo; method in brief: as §1
Canis familiaris [14] = experiment: Diuretic activity was evaluated by measuring amount of K+ during 0-6 hr in urine of normotensive saline loaded dogs at 0.3mg/kg, po; assay type: ADME, organism-based, Canis lupus familiaris; settings: dog, in vivo; method in brief: as §1
Canis familiaris [15] = experiment: Diuretic activity was evaluated by measuring amount of K+ during 0-6 hr in urine of normotensive saline loaded dogs at 10.0mg/kg, po; assay type: ADME, organism-based, Canis lupus familiaris; settings: dog, in vivo, 10 mg/kg; method in brief: as §1
Canis familiaris [16] = experiment: Diuretic activity was evaluated by measuring amount of K+ during 0-6 hr in urine of normotensive saline loaded dogs at 3.0mg/kg, po; assay type: ADME, organism-based, Canis lupus familiaris; settings: dog, in vivo, 3 mg/kg; method in brief: as §1
[17] = Diuretic activity was evaluated by measuring amount of Cl- during 0-6 hr in urine of normotensive […] monkey at 1 mg/kg, po; assay type: ADME, organism-based; parameters: dose 1 mg/kg, route oral; settings: simiiformes, in vivo; method in brief: as §2
[18] = Diuretic activity was evaluated by measuring amount of Cl- during 0-6 h in urine of […] monkey at 30 mg/kg, po; assay type: ADME, organism-based; parameters: dose 30 mg/kg, route oral; settings: simiiformes, in vivo; method in brief: as §2
Rattus norvegicus [19] = experiment: Diuretic activity was evaluated by measuring amount of Cl- during 0-6 hr in urine of normotensive saline loaded rats at 1.0mg/kg, po; assay type: ADME, organism-based; settings: in vivo, 1 mg/kg; method in brief: as §5
Rattus norvegicus [20] = experiment: Diuretic activity was evaluated by measuring amount of K+ during 0-6 hr in urine of normotensive saline loaded rats at 0.1 mg/kg, po; assay type: ADME, organism-based; parameters: dose 0.1 mg/kg, route oral; settings: in vivo; method in brief: as §5
Rattus norvegicus [21] = experiment: Diuretic activity was evaluated by measuring amount of K+ during 0-6 hr in urine of normotensive saline loaded rats at 10.0mg/kg, po; assay type: ADME, organism-based; settings: in vivo, 10 mg/kg; method in brief: as §5
Rattus norvegicus [22] = experiment: Diuretic activity was evaluated by measuring amount of K+ during 0-6 h in urine of normotensive saline loaded rats at 100.0 mg/kg, po; assay type: ADME, organism-based; parameters: dose 100 mg/kg, route oral; settings: in vivo; method in brief: as §5
Rattus norvegicus [23] = experiment: Percent change of arterial blood pressure in spontaneously hypertensive rats at the dose of 1 mg/kg (p.o.) after […] (control BP(mm Hg)=215); assay type: functional; settings: route oral
Rattus norvegicus [24] = experiment: Percent change of arterial blood pressure in spontaneously hypertensive rats at the dose of 1 mg/kg (p.o.) after 6 hr (control BP(mm Hg)=215); assay type: functional; settings: route oral
Rattus norvegicus [25] = experiment: Percent change of arterial blood pressure in spontaneously hypertensive rats at the dose of 3 mg/kg (p.o.) after […] (control BP(mm Hg)=221); assay type: functional; settings: route oral
Rattus norvegicus [26] = experiment: Percent change of arterial blood pressure in spontaneously hypertensive rats at the dose of 3 mg/kg (p.o.) after 24 hr (control BP(mm Hg)=221); assay type: functional; settings: route oral
Rattus norvegicus [27] = experiment: Percent change of arterial blood pressure in spontaneously hypertensive rats at the dose of 3 mg/kg (p.o.) after 6 hr (control BP(mm Hg)=221); assay type: functional; settings: route oral
Rattus norvegicus [28] = experiment: Percent change of arterial blood pressure in spontaneously hypertensive rats at the dose of 10 mg/kg (p.o.) after […] (control BP(mm Hg)=219); assay type: functional; settings: route oral
[29] = Diuretic activity was evaluated by measuring amount of K+ during 0-6 hr in urine of normotensive water loaded monkey at 3mg/kg, po; settings: simiiformes, in vivo

Compound: CCOC(=O)COc1ccc(C(=O)c2ccc(O)c(CN)c2)c(Cl)c1Cl.Cl
- Diuretic activity (Canis familiaris [1]): 1 m equiv kg-1
- Diuretic activity (Canis familiaris [2]): 3 m equiv kg-1
- Diuretic activity [3]: 0.7 m equiv kg-1
- Diuretic activity (Rattus norvegicus [4]): 3.8 m equiv kg-1
- Diuretic activity (Canis familiaris [5]): 5 m equiv kg-1
- Diuretic activity [6]: 6.6 m equiv kg-1
- Diuretic activity [7]: 2.7 m equiv kg-1
- Diuretic activity (Rattus norvegicus [8]): 13.8 m equiv kg-1
- Diuretic activity [9]: 1.3 m equiv kg-1
- Diuretic activity (Rattus norvegicus [10]): 16.3 m equiv kg-1
- Diuretic activity (Rattus norvegicus [11]): 17.4 m equiv kg-1
- Diuretic activity (Canis familiaris [12]): 0.3 m equiv kg-1
- Diuretic activity (Canis familiaris [13]): 0.6 m equiv kg-1
- Diuretic activity (Canis familiaris [14]): 1 m equiv kg-1
- Diuretic activity (Canis familiaris [15]): 1.7 m equiv kg-1
- Diuretic activity (Canis familiaris [16]): 1.8 m equiv kg-1
- Diuretic activity [17]: 2.7 m equiv kg-1
- Diuretic activity [18]: 6.9 m equiv kg-1
- Diuretic activity (Rattus norvegicus [19]): 14.8 m equiv kg-1
- Diuretic activity (Rattus norvegicus [20]): 2.6 m equiv kg-1
- Diuretic activity (Rattus norvegicus [21]): 3.3 m equiv kg-1
- Diuretic activity (Rattus norvegicus [22]): 3.6 m equiv kg-1
- Change (Rattus norvegicus [23]): -17%
- Change (Rattus norvegicus [24]): -11%
- Change (Rattus norvegicus [25]): -22%
- Change (Rattus norvegicus [26]): -14%
- Change (Rattus norvegicus [27]): -13%
- Change (Rattus norvegicus [28]): -31%
- Diuretic activity [29]: 1.1 m equiv kg-1

— ChEMBL document CHEMBL1122781, “[(Aminomethyl)aryloxy]acetic acid esters. A new class of high-ceiling diuretics. 1. Effects of nitrogen and aromatic nuclear substitution” (J Med Chem, 1984)
